Assays:
T47D = assay: Induction of apoptosis in human T47D cells assessed as caspase activation after 48 hrs by HTS assay; assay type: functional, cell-based
How it was run: (§1)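 Cell-based caspase activation HTS assay that reads cleavage of a fluorescent caspase-3 substrate in human breast cancer T47D or non-small cell lung cancer H1299 cells. Cells were exposed to compound for 48 h. EC50 is the mean ± SEM of three or more experiments.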

NCI-H1299 = assay: Induction of apoptosis in human H1299 cells assessed as caspase activation after 48 hrs by HTS assay; assay type: functional, cell-based; conditions: NCI-H1299, 48 h; how it was run: as §1
[1] = Inhibition of tubulin polymerization by high-throughput assay
MX1 [2] = assay: Antitumor activity against human MX1 cells xenografted in iv dosed Crl:Nu/Nu-nuBR mouse assessed as tumor growth inhibition administered as single dose; assay type: functional, organism-based
How it was run: (§2)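 Nude (Crl:Nu/Nu-nuBR) mice bore established MX-1 xenografts of about 100 mm³. Compound was given iv as single doses of 35, 50 or 75 mg/kg on day 1, or at 7 mg/kg daily on days 1–5, against a vehicle group. Tumor growth inhibition was assessed against vehicle, with significance by Student's t-test.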

Mus musculus = assay: Toxicity in Crl:Nu/Nu-nuBR mouse assessed as maximum body weight decrease at 75 mg/kg, iv administered as single dose; assay type: organism-based; set-up: dose 75 mg/kg, route intravenous; scale not given: the % may be the effect or the level left; conditions: in vivo
MX1 [3] = assay: Antitumor activity against human MX1 cells xenografted in Crl:Nu/Nu-nuBR mouse assessed as tumor growth inhibition at 75 mg/kg, iv administered as single dose; assay type: functional; conditions: read-out: TGI; how it was run: as §2

Row | SMILES | EC50 (T47D) [nM] | EC50 (NCI-H1299) [nM] | IC50 [1] [nM] | Activity (MX1 [2]) | Activity (Mus musculus) [%] | inhibition in vivo at 75 mg/kg (MX1 [3]) [%]
1 | COc1ccccc1N(C)c1ncnc2ccsc12 | > 10000 | > 10000 |  |  |  | 
2 | COc1ccc(N(C)c2ncnc3sccc23)cc1 | 22 | 44 | < 1000 |  |  | 
3 | COc1ccc(Nc2nc(C)nc3scc(C)c23)cc1 | > 10000 | > 10000 |  |  |  | 
4 | COc1ccc(N(C)c2ncnc3cc(I)sc23)cc1 | > 10000 | > 10000 |  |  |  | 
5 | COc1ccc(N(C)c2ncnc3c(C)csc23)cc1 | 560 | 560 |  |  |  | 
6 | COc1ccc(N(C)c2nc(C)nc3c(C)csc23)cc1 | 240 | 310 |  |  |  | 
7 | COc1ccc(N(C)c2nccc3ccsc23)cc1 | > 10000 | > 10000 |  |  |  | 
8 | COc1ccc(N(C)c2nc(C)nc3sc(C)c(C)c23)cc1 | 21 | 91 | < 1000 |  |  | 
9 | COc1ccc(N(C)c2ncnc3sc(C)c(C)c23)cc1 | 24 | 53 | < 1000 |  |  | 
10 | COC(=O)c1ccc(N(C)c2ncnc3ccsc23)cc1 | 190 | 340 |  |  |  | 
11 | COc1cc2c(c(OC)c1OC)-c1ccc(OC)c(=O)cc1[C@@H](NC(C)=O)CC2 [COLCHICINE] | 9 | 50 | 500 |  |  | 
12 | c1ccc(-c2cc3ncnc(Nc4ccc5c(c4)OCO5)c3s2)cc1 | > 10000 | > 10000 |  |  |  | 
13 | COc1ccc(N(C)c2ncnc3scc(C)c23)cc1 | 15 | 25 | < 1000 |  |  | 
14 | COc1ccc(Nc2ncnc3ccsc23)cc1 | > 10000 | > 10000 |  |  |  | 
15 | c1ccc(-c2cc3ncnc(NCc4ccc5c(c4)OCO5)c3s2)cc1 | 1000 | 700 |  |  |  | 
16 | COc1ccc(N(C)c2ncnc3cc(-c4cccnc4)sc23)cc1 | > 10000 | > 10000 |  |  |  | 
17 | COc1ccc(N(C)c2ncnc3ccsc23)cc1OC | 1700 | 2800 |  |  |  | 
18 | COc1ccc(N(C)c2nc(C)nc3scc(C)c23)cc1 | 4 | 15 | < 1000 |  |  | 
19 | COc1ccc(N(C)c2nc(C)nc3sccc23)cc1 | 8 | 16 | < 1000 | Dose-dependent effect | < 10 | 90
20 | COc1ccc(N(C)c2nc(-c3ccccc3)nc3ccsc23)cc1 | 340 | 630 |  |  |  | 
21 | COc1cc(OC)cc(N(C)c2ncnc3ccsc23)c1 | > 10000 | > 10000 |  |  |  | 
22 | COc1ccc(OC)c(N(C)c2ncnc3ccsc23)c1 | 2600 | 5000 |  |  |  | 
23 | COc1ccc(N(C)c2ncnc3ccsc23)cc1 | 52 | 240 | < 1000 |  |  | 
24 | COc1ccc(N(C)c2nc(C)nc3ccsc23)cc1 | 14 | 32 | < 1000 |  |  | 
25 | COc1ccc(N(C)c2nc(C)nc3ccccc23)cc1 [VERUBULIN] | 2 | 6 |  |  |  | 
26 | c1nc(NCc2ccc3c(c2)OCO3)c2sccc2n1 | > 10000 | > 10000 |  |  |  | 
27 | COc1ccc(Nc2ncnc3scc(C)c23)cc1 | > 10000 | > 10000 |  |  |  | 
28 | COc1cccc(N(C)c2ncnc3ccsc23)c1 | > 10000 | > 10000 |  |  |  | 

— ChEMBL document CHEMBL1136979, “Discovery of 4-anilino-N-methylthieno[3,2-d]pyrimidines and 4-anilino-N-methylthieno[2,3-d]pyrimidines as potent apoptosis inducers” (Bioorg Med Chem Lett, 2009)
